The source made the active and inactive calls. The calls are words filed in the database; no cut-off is given here.
Legend:
[1] = tested on: LNCaP; assay: Cytotoxicity against human LNCaP cells assessed as reduction in cell viability by […]; format: functional, cell-based
In short: (§1)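 Growth of PC-3, DU-145 and LNCaP prostate cancer lines read by MTS tetrazolium proliferation assay. Cisplatin served as the positive reference standard.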

[2] = molecular target: Methionine aminopeptidase 2 (Homo sapiens) (UniProt P50579); assay: Inhibition of MetAP2 in human LNCaP cells assessed as reduction in AKT phosphorylation at 5 to 20 uM incubated upto 120 mins by Western blot analysis; format: cell-based; settings: dose 5-20 µM, time min <=120
In short: (§2)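 LNCaP cells (1×10^6 per well, n = 3) plated in phenol-red-free RPMI-1640 with 1% FBS for 24 h, then exposed at 5 and 20 µM for 0, 15, 60 and 120 min. Lysates were assayed for total protein, and phosphorylated AKT, ERK, p38 and JNK were detected by Western blot.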
Target sequence in this assay (P50579 2-478 limits assumed): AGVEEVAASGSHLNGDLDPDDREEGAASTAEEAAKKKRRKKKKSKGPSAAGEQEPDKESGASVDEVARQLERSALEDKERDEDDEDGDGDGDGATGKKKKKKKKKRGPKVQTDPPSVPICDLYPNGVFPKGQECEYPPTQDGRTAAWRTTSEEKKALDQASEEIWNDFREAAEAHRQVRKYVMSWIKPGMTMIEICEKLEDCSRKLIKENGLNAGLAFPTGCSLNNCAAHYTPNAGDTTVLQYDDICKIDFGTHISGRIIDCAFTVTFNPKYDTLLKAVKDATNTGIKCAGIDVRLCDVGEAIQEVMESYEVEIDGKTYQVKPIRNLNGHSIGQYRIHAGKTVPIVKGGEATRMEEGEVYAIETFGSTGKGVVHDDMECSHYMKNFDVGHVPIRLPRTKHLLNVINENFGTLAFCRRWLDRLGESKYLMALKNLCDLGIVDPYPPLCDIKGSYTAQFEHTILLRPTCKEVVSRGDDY

[3] = tested on: PC-3; assay: Cytotoxicity against human PC-3 cells assessed as reduction in cell viability by […]; format: functional, cell-based; in short: as §1
[4] = tested on: DU-145; assay: Cytotoxicity against human DU-145 cells assessed as reduction in cell viability by […]; format: functional, cell-based; in short: as §1
[5] = molecular target: Methionine aminopeptidase 2 (Homo sapiens) (UniProt P50579); assay: Inhibition of MetAP2 in human LNCaP cells assessed as reduction in ERK/MAPK phosphorylation at 5 to 20 uM incubated upto 120 mins by Western blot analysis; format: cell-based; settings: dose 5-20 µM, time min <=120; in short: as §2
Target sequence in this assay (P50579 2-478 limits assumed): as above

[6] = molecular target: Methionine aminopeptidase 2 (Homo sapiens) (UniProt P50579); assay: Inhibition of MetAP2 in human LNCaP cells assessed as reduction in JNK/MAPK phosphorylation at 5 to 20 uM incubated upto 120 mins by Western blot analysis; format: cell-based; settings: dose 5-20 µM, time min <=120; in short: as §2
Target sequence in this assay (P50579 2-478 limits assumed): as above

[7] = molecular target: Methionine aminopeptidase 2 (Homo sapiens) (UniProt P50579); assay: Inhibition of MetAP2 in human LNCaP cells assessed as reduction in P28/MAPK phosphorylation at 5 to 20 uM incubated upto 120 mins by Western blot analysis; format: cell-based; settings: dose 5-20 µM; in short: as §2
Target sequence in this assay (P50579 2-478 limits assumed): as above

[8] = Toxicity in mouse assessed as effect on total bilirubin level measured after 3 days by blood analyser(reference value: 0.27+/- 0.05 mg/dl); format: tissue-based; settings: 72 h, time 3 day
[9] = tested on: LNCaP; assay: Induction of apoptosis in human LNCAP cells assessed as down regulation of Bcl-2 expression upto 20 uM measured after 6 hrs by Rt-PCR; format: functional, cell-based; settings: dose microM <=20, time 6.0 hrs
[10] = tested on: LNCaP; assay: Induction of apoptosis in human LNCAP cells assessed as up regulation of Caspase 3 expression upto 20 uM measured after 6 hrs by Rt-PCR; format: functional, cell-based; settings: dose microM <=20, time 6.0 hrs, TDE = time-dependent effect
[11] = Toxicity in mouse assessed as effect on phosphate level measured after 3 days by blood analyser(reference value: 10.07+/- 1.06 mg/dl); format: tissue-based; settings: 72 h, time 3 day
[12] = tested on: LNCaP; assay: Induction of apoptosis in human LNCAP cells assessed as up regulation of Caspase 9 expression upto 20 uM measured after 6 hrs by Rt-PCR; format: functional, cell-based; settings: dose microM <=20, time 6.0 hrs, TDE = time-dependent effect
[13] = Toxicity in mouse assessed as effect on globulin level measured after 3 days by blood analyser(reference value: 3.17+/-0.31 g/dl); format: tissue-based; settings: 72 h, time 3 day
[14] = molecular target: Methionine aminopeptidase 2 (Homo sapiens) (UniProt P50579); assay: Inhibition of MetAP2 (unknown origin) incubated measured at 12.5 to 200 uM for 30 mins by spectrophotometric analysis; settings: dose 12.5-200 µM
Target sequence in this assay (P50579 whole entry, looked up): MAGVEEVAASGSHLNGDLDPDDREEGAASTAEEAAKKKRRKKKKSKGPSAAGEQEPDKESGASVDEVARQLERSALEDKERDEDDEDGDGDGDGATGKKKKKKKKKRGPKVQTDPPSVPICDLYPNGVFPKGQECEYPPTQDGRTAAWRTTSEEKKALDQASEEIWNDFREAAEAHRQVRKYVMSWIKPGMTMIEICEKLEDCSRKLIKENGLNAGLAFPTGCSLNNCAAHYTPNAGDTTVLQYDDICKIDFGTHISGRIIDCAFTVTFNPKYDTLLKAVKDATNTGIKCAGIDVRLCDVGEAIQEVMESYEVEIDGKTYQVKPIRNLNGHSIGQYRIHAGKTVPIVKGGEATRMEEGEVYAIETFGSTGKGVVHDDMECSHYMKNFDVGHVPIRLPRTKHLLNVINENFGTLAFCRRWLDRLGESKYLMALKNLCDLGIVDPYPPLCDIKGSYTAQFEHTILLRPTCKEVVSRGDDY

[15] = Toxicity in mouse assessed as effect on total protein level measured after 3 days by blood analyser(reference value: 5.7+/-0.4 g/dl); format: tissue-based; settings: 72 h, time 3 day
[16] = Toxicity in mouse assessed as effect on keratin level measured after 3 days by blood analyser(reference value: 0.2+/- 0.07 mg/dl); format: tissue-based; settings: 72 h, time 3 day
[17] = Toxicity in mouse assessed as effect on potassium level measured after 3 days by blood analyser(reference value: 10.7+/-2.2 mmol/l); format: tissue-based; settings: 72 h, time 3 day
[18] = Toxicity in mouse assessed as effect on glucose level measured after 3 days by blood analyser(reference value: 192+/- 33 mg/dl); format: tissue-based; settings: 72 h, time 3 day
[19] = Toxicity in mouse assessed as effect on blood urea nitrogen level measured after 3 days by blood analyser(reference value: 27+/- 2.6 mg/dl); settings: in vivo, 72 h, time 3 day
[20] = Toxicity in mouse assessed as effect on alkaline phosphatase level measured after 3 days by blood analyser(reference value: 144.50+/- 83.5 u/l); format: tissue-based; settings: 72 h, time 3 day
[21] = tested on: LNCaP; assay: Antitumor activity against human LNCaP cells xenografted in mouse assessed as decrease in ROI of cancer tissue at 0.27 mg measured after 15 days by IVIS image analysis; format: functional; settings: time 15 day
In short: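 LNCaP cells (5×10^6–6×10^6 cells/100 µL) injected subcutaneously into male nude mice; treatment given over 15 days, with controls receiving saline intraperitoneally every 4 days. Cancerous tissue visualized by in vivo imaging (IVIS).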

[22] = tested on: LNCaP; assay: Induction of apoptosis in human LNCAP cells assessed as up regulation of Bax expression upto 20 uM measured after 6 hrs by Rt-PCR; format: functional, cell-based; settings: dose microM <=20, time 6.0 hrs, TDE = time-dependent effect
[23] = Toxicity in mouse assessed as effect on albumin level measured after 15 days by blood analyser(reference value: 2.6+/- 0.36 g/dl); settings: 360 h
[24] = Toxicity in mouse assessed as effect on sodium level measured after 3 days by blood analyser(reference value: 148.33+/-1.89 mmol/l); format: tissue-based; settings: 72 h, time 3 day
[25] = Toxicity in mouse assessed as effect on alanine transaminase level measured after 3 days by blood analyser(reference value: 679.50+/- 71.5 u/l); format: tissue-based; settings: 72 h, time 3 day

COc1ccc(CSc2nnc([C@@H](C)c3ccc4cc(OC)ccc4c3)n2-c2ccc(F)cc2)cc1
IC50 [1]: 22.8 µM
inhibition [2]: inactive
IC50 [3]: > 400 µM
IC50 [4]: > 400 µM
inhibition [5]: inactive
inhibition [6]: inactive
inhibition ([7]; time min <=120, in the assay text read “P38/MAPK” for “P28/MAPK”): inactive

COc1ccc2cc([C@H](C)c3nnc(SCc4ccc(C)cc4)n3-c3ccc(Cl)cc3)ccc2c1
IC50 [1]: 52.2 µM
IC50 [3]: 8.4 µM
IC50 [4]: 18.8 µM

COc1ccc2cc([C@H](C)c3nnc(SCc4c(Cl)cccc4Cl)n3-c3cccc(Cl)c3)ccc2c1
IC50 [1]: 73.7 µM
IC50 [3]: 165 µM
IC50 [4]: > 400 µM

COc1ccc2cc([C@H](C)c3nnc(SCc4c(C)cc(C)cc4C)n3-c3ccc(F)cc3)ccc2c1
Activity [8]: 0.3 mg/dL
IC50 [1]: 2.21 µM
Activity [9]: Active
inhibition [2]: Active
IC50 [3]: 43.3 µM
IC50 [4]: 10.2 µM
Activity [10]: Tde
Activity [11]: 7.15 mg/dL
Activity [12]: Tde
Activity [13]: 3.6 g/dL
inhibition [14]: Active
Activity [15]: 5.3 g/dL
inhibition [5]: Active
Activity [16]: 0.25 mg/dL
inhibition [6]: Active
Activity [17]: 5.6 mmol/L
Activity [18]: 154 mg/dL
Activity [19]: 21.5 mg/dL
inhibition ([7]; time min <=120): Active
Activity [20]: 58 U/L
inhibition (INH) [21]: 55%
Activity [22]: Tde
Activity [23]: 1.25 g/dL
Activity [24]: 137.5 mmol/L
Activity [25]: 64.5 U/L

COc1ccc2cc([C@H](C)C(=O)NNC(=S)Nc3ccc(C(F)(F)F)cc3)ccc2c1
IC50 [1]: 92.8 µM
IC50 [3]: 64.3 µM
IC50 [4]: 62.2 µM

COc1ccc2cc([C@H](C)c3nnc(SCc4c(C)cc(C)cc4C)n3-c3cccc(Cl)c3)ccc2c1
IC50 [1]: > 400 µM
IC50 [3]: 16.3 µM
IC50 [4]: 93.3 µM

COc1ccc2cc([C@H](C)c3nnc(SCc4ccc(F)cc4)n3-c3ccc(Cl)cc3)ccc2c1
IC50 [1]: 33.9 µM
IC50 [3]: 10.8 µM
IC50 [4]: 33.6 µM

COc1ccc2cc([C@H](C)c3nnc(SCc4c(Cl)cccc4Cl)n3-c3ccc(Cl)cc3)ccc2c1
IC50 [1]: > 400 µM
IC50 [3]: 34.7 µM
IC50 [4]: 36.1 µM

COc1ccc2cc([C@H](C)c3nnc(SCc4ccc(Cl)cc4)n3-c3ccc(F)cc3)ccc2c1
IC50 [1]: > 400 µM
IC50 [3]: > 400 µM
IC50 [4]: 57.4 µM

COc1ccc2cc([C@H](C)c3nnc(SCc4ccc(Cl)cc4)n3-c3ccc(Cl)cc3)ccc2c1
IC50 [1]: 110 µM
IC50 [3]: 5.8 µM
IC50 [4]: 109 µM

COc1cccc(CSc2nnc([C@@H](C)c3ccc4cc(OC)ccc4c3)n2-c2ccc(Cl)cc2)c1
IC50 [1]: 162 µM
IC50 [3]: 138 µM
IC50 [4]: > 400 µM

COc1ccc2cc([C@H](C)c3nnc(SCc4ccccc4)n3-c3ccc(Cl)cc3)ccc2c1
IC50 [1]: 50.4 µM
IC50 [3]: 14.2 µM
IC50 [4]: 35.8 µM

COc1ccc2cc([C@H](C)c3nnc(SCc4ccc(C)cc4)n3-c3ccc(F)cc3)ccc2c1
IC50 [1]: > 400 µM
IC50 [3]: 229 µM
IC50 [4]: 44.3 µM

COc1ccc2cc([C@H](C)c3nnc(SCc4ccc(F)cc4)n3-c3ccc(F)cc3)ccc2c1
IC50 [1]: 104 µM
IC50 [3]: > 400 µM
IC50 [4]: 60.2 µM

COc1cccc(CSc2nnc([C@@H](C)c3ccc4cc(OC)ccc4c3)n2-c2ccc(F)cc2)c1
IC50 [1]: 14.5 µM
IC50 [3]: 211 µM
IC50 [4]: 19.2 µM

COc1ccc2cc([C@H](C)c3nnc(SCc4c(Cl)cccc4Cl)n3-c3ccc(F)cc3)ccc2c1
IC50 [1]: 12.2 µM
IC50 [3]: 216 µM
IC50 [4]: 12.2 µM

COc1ccc(CSc2nnc([C@@H](C)c3ccc4cc(OC)ccc4c3)n2-c2ccc(Cl)cc2)cc1
IC50 [1]: > 400 µM
IC50 [3]: > 400 µM
IC50 [4]: 72.6 µM

Source: ChEMBL document CHEMBL4706600, “Synthesis, molecular modeling, in vivo study and anticancer activity against prostate cancer of (+) (S)-naproxen derivatives” (Eur J Med Chem, 2020)
